Among the data in ChEMBL document CHEMBL1122586, “Cytochrome P-455 nm complex formation in the metabolism of phenylalkylamines. 8. Stereoselectivity in metabolic intermediary complex formation with a series of chiral 2-substituted 1-phenyl-2-aminoethanes” (J Med Chem, 1984) are Vmax and Km values, retold here.

The structures appear in SMILES notation.

A short description of data set [1]: Compound was tested for the maximal velocity of metabolic intermediary complex formation. The data set is classed as ADME. Summed up:
(§1)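 Liver microsomes from male Sprague-Dawley rats (200–240 g) pretreated with phenobarbital ip (three daily injections of 80, then 40 mg/kg on day 4), isolated by gel filtration. Incubation at 25 °C, 1 mg/mL protein, 50 mM potassium phosphate pH 7.5, 10 mM MgCl2, with substrate. Started by NADPH. ΔA455–490 per μmol P-450 versus time read by difference spectroscopy. Vmax(obsd) and Km(app) come from linear plots over a defined substrate range.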

Data set [2] is described as follows: Apparent Michaelis-Menten constant (Km (app)) for the metabolic intermediary complex formation was reported. The data set is classed as ADME. Particulars: read-out: Km app. The method, boiled down:
as §1

One may read the Km as the concentration of substrate that gives half-maximal velocity. For `CCC[C@H](N)Cc1ccccc1.Cl`, the Vmax in data set [1] is on record as 9.1. The Km in data set [2] is 32 µM.
As to `CCCC[C@H](N)Cc1ccccc1.Cl`, in data set [1], the Vmax is listed as 10.5. Further, in data set [2], the Km came to 21 µM.
Taken in the same sequence, the figures for `CCC[C@@H](N)Cc1ccccc1.Cl` were 5.1 and 28 µM.
With `C[C@@H](N)Cc1ccccc1.Cl`, the Vmax in data set [1] is listed as ~ 1.5. Moreover, the Km in data set [2] was approximately 270 µM.
Taken in the same sequence, the figures for `CCCC[C@@H](N)Cc1ccccc1.Cl` were 5.7 and 16 µM.
On the same counts, the results for `C[C@H](N)Cc1ccccc1.Cl` are ~ 1.6 and approximately 280 µM.
As to `CCC(N)Cc1ccccc1.Cl` (stereo unspecified), the Vmax in data set [1] is recorded as 4. Moreover, the Michaelis-Menten constant (Km) in data set [2] is 30 µM.
On to `CC[C@@H](N)Cc1ccccc1.Cl`, for which, in data set [1], the Vmax is listed as 3.2. Moreover, the Km in data set [2] is 23 µM.
